ChEMBL document CHEMBL1165950, “Design and synthesis of new potent anticancer pyrazoles with high FLT3 kinase inhibitory selectivity” (Bioorg Med Chem, 2010)

How the values were obtained:
Type in all cases: functional
Conditions in all cases: read-out: Activity
PC-3 = assay: Cytotoxicity against human PC3 cells assessed as cell growth at 10 uM
Outline: (§1)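 NCI-60 screen: cells grown in RPMI 1640 with 5% FBS and 2 mM L-glutamine, plated at 5000–40,000 cells/well according to doubling time, and preincubated 24 h at 37 °C, 5% CO2. The single 10 µM dose (DMSO stock) was added, then incubated 48 h. Cells were TCA-fixed and stained with 0.4% SRB, read at 515 nm, and growth % calculated against time-zero and control plates.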

MOLT-4 = assay: Cytotoxicity against human MOLT4 cells assessed as cell growth at 10 uM; outline: as §1
A549 = assay: Cytotoxicity against human A549 cells assessed as cell growth at 10 uM
Outline: (§2)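 Single-dose NCI-60 screen at 10 µM. Cells were grown in RPMI 1640 with 5% FBS and 2 mM L-glutamine, then treated for 48 h at 37 °C. Protein was measured by SRB staining with absorbance at 515 nm. Percentage growth was recorded, and inhibition percentage was calculated as 100 minus growth percentage.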

MDA-MB-231 = assay: Cytotoxicity against human MDA-MB-231 cells assessed as cell growth at 10 uM; outline: as §1
[1] = Cytotoxicity against human […] cells assessed as cell growth at 10 uM; outline: as §1
DU-145 = assay: Cytotoxicity against human DU145 cells assessed as cell growth at 10 uM; outline: as §2
BT-549 = assay: Cytotoxicity against human BT549 cells assessed as cell growth at 10 uM; outline: as §2
K562 = assay: Cytotoxicity against human K562 cells assessed as cell growth at 10 uM; outline: as §2
SF-268 = assay: Cytotoxicity against human SF268 cells assessed as cell growth at 10 uM; outline: as §1
HL-60(TB) = assay: Cytotoxicity against human HL-60(TB) cells assessed as cell growth at 10 uM
Outline: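 NCI 60-cell panel screen at a single concentration of 10 µM. Cells are grown in RPMI 1640 with 5% FBS and 2 mM L-glutamine and read by SRB protein staining at 515 nm. Percent growth is measured relative to time-zero and untreated controls; inhibition % is 100 minus growth %.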

HCT-15 = assay: Cytotoxicity against human HCT15 cells assessed as cell growth at 10 uM; outline: as §2
CAKI-1 = assay: Cytotoxicity against human Caki1 cells assessed as cell growth at 10 uM; outline: as §2
M14 = assay: Cytotoxicity against human M14 cells assessed as cell growth at 10 uM; outline: as §1
SW-620 = assay: Cytotoxicity against human SW620 cells assessed as cell growth at 10 uM; outline: as §1
HT-29 = assay: Cytotoxicity against human HT-29 cells assessed as cell growth at 10 uM; outline: as §2
[2] = Cytotoxicity against human Hs 578T cells assessed as cell growth at 10 uM; outline: as §2
OVCAR-4 = assay: Cytotoxicity against human OVCAR4 cells assessed as cell growth at 10 uM; outline: as §1
MDA-MB-435 = assay: Cytotoxicity against human MDA-MB-435 cells assessed as cell growth at 10 uM; outline: as §1
786-0 = assay: Cytotoxicity against human 786-0 cells assessed as cell growth at 10 uM; outline: as §2
CCRF-CEM = assay: Cytotoxicity against human CCRF-CEM cells assessed as cell growth at 10 uM; outline: as §2
COLO 205 = assay: Cytotoxicity against human COLO205 cells assessed as cell growth at 10 uM; outline: as §2
UACC-257 = assay: Cytotoxicity against human UACC257 cells assessed as cell growth at 10 uM; outline: as §1
ACHN = assay: Cytotoxicity against human ACHN cells assessed as cell growth at 10 uM; outline: as §2
HCT-116 = assay: Cytotoxicity against human HCT116 cells assessed as cell growth at 10 uM; outline: as §2
SK-MEL-28 = assay: Cytotoxicity against human SK-MEL-28 cells assessed as cell growth at 10 uM; outline: as §1
EKVX = assay: Cytotoxicity against human EKVX cells assessed as cell growth at 10 uM; outline: as §2
KM12 = assay: Cytotoxicity against human KM12 cells assessed as cell growth at 10 uM; outline: as §1
MCF7 = assay: Cytotoxicity against human MCF7 cells assessed as cell growth at 10 uM; outline: as §1
OVCAR-3 = assay: Cytotoxicity against human OVCAR-3 cells assessed as cell growth at 10 uM; outline: as §1
SNB-19 = assay: Cytotoxicity against human SNB19 cells assessed as cell growth at 10 uM; outline: as §1

**Q.** Which results are given for Cc1cc(O)cc(-c2nn(CC#N)cc2-c2ccnc(-c3ccccc3)c2)c1?
**A.** growth at 10 µM (PC-3): 88.7%; growth at 10 µM (MOLT-4): 71%; growth at 10 µM (A549): 85.5%; growth at 10 µM (MDA-MB-231): 80.7%; growth at 10 µM [1]: 84.5%; growth at 10 µM (DU-145): 103%; growth at 10 µM (BT-549): 93.5%; growth at 10 µM (K562): 71.5%; growth at 10 µM (SF-268): 99.6%; growth at 10 µM (HL-60(TB)): 78.4%; growth at 10 µM (HCT-15): 54%; growth at 10 µM (CAKI-1): 82.4%; growth at 10 µM (M14): 81.3%; growth at 10 µM (SW-620): 87.6%; growth at 10 µM (HT-29): 61.9%; growth at 10 µM [2]: 84.6%; growth at 10 µM (OVCAR-4): 77.7%; growth at 10 µM (MDA-MB-435): 97.8%; growth at 10 µM (786-0): 67%; growth at 10 µM (CCRF-CEM): 85.8%; growth at 10 µM (COLO 205): 108%; growth at 10 µM (UACC-257): 95.6%; growth at 10 µM (ACHN): 74.4%; growth at 10 µM (HCT-116): 59.1%; growth at 10 µM (SK-MEL-28): 85.2%; growth at 10 µM (EKVX): 101%; growth at 10 µM (KM12): 97.2%; growth at 10 µM (MCF7): 53.8%; growth at 10 µM (OVCAR-3): 107%; growth at 10 µM (SNB-19): 87%
